Experimental data taken from ChEMBL document CHEMBL1157772, “In vitro cytotoxic activity of isolated acridones alkaloids from Zanthoxylum leprieurii Guill. et Perr” (Bioorg Med Chem, 2010).
pIC50: −log10 of the molar value.

How the values were obtained:
Type in all cases: functional, cell-based
DLD-1 = test: Cytotoxicity against human DLD1 cells after 48 hrs by resazurin reduction assay; conditions: DLD-1, 48 h
Outline: (§1)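 Cell lines from ATCC, grown in MEM with Earle's salts, 10% fetal calf serum, vitamins, sodium pyruvate, non-essential amino acids, penicillin/streptomycin, at 37 °C, 5% CO2. Cells (5 × 10^3/well) adhered 16 h, then exposed 48 h to increasing concentrations in medium with 0.25% (v/v) final DMSO. Resazurin reduction read by fluorescence (ex 530/em 590 nm). IC50 as mean ± SD, two experiments in triplicate.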

[1] = Cytotoxicity against human WS1 cells after 48 hrs by resazurin reduction assay; conditions: WS1, 48 h; outline: as §1
A549 = test: Cytotoxicity against human A549 cells after 48 hrs by resazurin reduction assay; conditions: A549, 48 h; outline: as §1

| SMILES | pIC50 (DLD-1) | pIC50 [1] | pIC50 (A549) |
| --- | --- | --- | --- |
| COc1cc(O)c(OC)c2c1c(=O)c1ccccc1n2C | < 4.00 | < 4.00 | < 4.00 |
| COc1ccc([C@@H]2CC(=O)c3c(O)cc(O[C@@H]4O[C@H](CO[C@@H]5O[C@@H](C)[C@H](O)[C@@H](O)[C@H]5O)[C@@H](O)[C@H](O)[C@H]4O)cc3O2)cc1O [HESPERIDIN] | < 4.00 | < 4.00 | < 4.00 |
| COc1cc(O)cc2c1c(=O)c1ccccc1n2C [TEGERRARDIN A] | 4.15 | 4.38 | 4.44 |
| COc1cc2c(c(O)c1OC)c(=O)c1ccccc1n2C [ARBORININE] | 4.13 | 4.25 | 4.46 |
| COc1cc(O)c2c(=O)c3ccccc3n(C)c2c1 | 4.57 | 4.29 | 4.51 |
| CCCCCCCCCCCCCCCCCCCCCCCC(=O)NCCc1ccc(O)cc1 | < 4.00 | < 4.00 | < 4.00 |
| COc1cc2ccc(=O)oc2cc1OC [SCOPARONE] | < 4.00 | < 4.00 | < 4.00 |
| COc1cc([C@@H]2c3cc4c(cc3[C@@H](O[C@@H]3O[C@@H]5CO[C@@H](C)O[C@H]5[C@H](O)[C@H]3O)[C@H]3COC(=O)[C@H]23)OCO4)cc(OC)c1O [ETOPOSIDE] | 5.00 | 5.37 | 4.80 |
| COc1c(O)cc2c(c1OC)c(=O)c1ccccc1n2C | 4.11 | 4.13 | 4.28 |
